# S1P3 antag – S1P3 (human) receptor antagonism; Q99500; CHO S1P3 NFAT-BLA reporter, FRET fluorescence, antagonist mode; inhibition, % at 4.98 µM; 0.27% of 170,000 active; AID 485;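 active = inhibition above the plate cutoff, the mean inhibition of test wells on that plate plus 3 SD, cut at about 28% in these data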;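 also: cells challenged with S1P at its EC80 of 0.8 µM; blue over green emission ratio from cleaved BLA substrate after 4 h stimulation; 0% = S1P-stimulated wells and 100% = unstimulated DMSO-only wells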
# Redox H2O2 prof – compounds producing H2O2 with reducing agent – biochemical, NIH compound library profiling, artefact control for MLSCN library redox annotation, primary screen. DTT-dependent redox cycling H2O2, phenol red/HRP absorbance; 100% = 100 µM peroxide control, 0% = buffer. activation, % at 10 µM. 0.03% of 200,000 active;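 active = activation of at least 50% relative to the plate's high and low controls in the primary single-dose screen; inactive = activation below 50%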;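 also: compound incubated with DTT at 0.8 mM final as the reducing agent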
# thrombin 1536 – thrombin (human) inhibition. alpha-thrombin, Boc-VPR-AMC fluorogenic substrate cleavage. inhibition, % at 5 µM. 0.26% of 220,000 active. AID 1046;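 active = inhibition at or above 40%; inactive = inhibition below 40%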;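 also: 0% = enzyme with no compound and 100% = wells without enzyme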
#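 Assay system: human alpha-thrombin enzyme. Reagent: Boc-VPR-AMC substrate, 15 µM final. Compound dosing: one concentration per compound, 5 µM, with 0.2% DMSO. Incubation: room-temperature reaction. Technique: AMC fluorescence, 355/460 nm. Measure: % inhibition relative to enzyme controls and enzyme-free blanks.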
# KLK5 inh – inhibitors of human kallikrein 5; recombinant hK5, fluorogenic AMC substrate cleavage; AID 873; 0.59% of 210,000 active; Q9Y337; inhibition, % at 5 µM;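 active = inhibition of 40% or more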;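 also: 0% = enzyme controls without compound and 100% = no-enzyme blanks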
# FXIIa inh 1536 – blocks human coagulation factor XIIa protease activity | purified FXIIa, Boc-QGR-AMC fluorogenic substrate, 2 h | 0.3% of 220,000 active | inhibition, % at 5 µM | AID 800 | P00748; in the data active = inhibition above about 40%;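 also: 0% = enzyme with no compound and 100% = blank without enzyme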
# FXIa inh – blocks human coagulation factor XIa protease activity. AID 798. purified FXIa, Boc-Glu-Ala-Arg-AMC fluorogenic substrate. inhibition, % at 5 µM. 0.14% of 220,000 active. P03951;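 active = inhibition of at least 40%; inactive = inhibition below 40%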;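 also: fluorescence of freed AMC excited at 355 nm; 0% = enzyme without compound and 100% = no enzyme blank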
# Target sequence (P03951 19-387 limits assumed): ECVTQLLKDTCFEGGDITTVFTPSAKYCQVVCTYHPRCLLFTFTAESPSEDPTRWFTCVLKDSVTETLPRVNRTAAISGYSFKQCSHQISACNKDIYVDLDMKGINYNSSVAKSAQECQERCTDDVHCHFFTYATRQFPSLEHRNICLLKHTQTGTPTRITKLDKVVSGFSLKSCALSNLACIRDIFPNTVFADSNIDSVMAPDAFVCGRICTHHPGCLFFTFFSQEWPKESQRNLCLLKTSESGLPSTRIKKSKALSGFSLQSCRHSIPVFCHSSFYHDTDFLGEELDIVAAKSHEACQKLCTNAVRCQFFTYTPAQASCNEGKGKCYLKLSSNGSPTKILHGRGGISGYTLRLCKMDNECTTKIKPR
# Target sequence (P03951 388-625 limits assumed): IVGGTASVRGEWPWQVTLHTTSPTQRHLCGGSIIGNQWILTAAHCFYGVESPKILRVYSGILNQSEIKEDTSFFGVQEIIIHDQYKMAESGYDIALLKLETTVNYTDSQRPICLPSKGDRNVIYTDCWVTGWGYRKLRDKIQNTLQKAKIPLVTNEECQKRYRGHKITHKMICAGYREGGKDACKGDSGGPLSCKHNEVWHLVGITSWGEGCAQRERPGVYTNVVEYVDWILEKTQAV
# * hit, by the source's call; / = no result given. Compounds with a hit are over-represented: about 1.2% of the library has one in this group of screens.
SMILES,S1P3 antag,Redox H2O2 prof,thrombin 1536,KLK5 inh,FXIIa inh 1536,FXIa inh
CCCc1ccc(Oc2cn[nH]c2-c2ccc(O)cc2O)cc1,29.9,0.2,5.9,-14.5,13.6,5.1
COc1ccc(CCNC(=O)C2CCC(CNS(=O)(=O)c3ccccc3)CC2)cc1OC (stereo not drawn),11.7,-0.5,52.6*,20.6,25.6,29.3
COc1ccccc1CNC(=O)CSc1nc(C)cs1,-1.0,-1.3,-8.8,-1.0,5.0,-2.9
CCC(=O)NC(=S)Nc1ccc(NC(=S)NC(=O)c2ccccc2)cc1,-7.0,-0.5,-13.9,0.2,4.1,-4.3
O=C(CC(c1ccc(F)cc1)c1ccco1)N1CCOCC1 (stereo not drawn),-8.3,0.5,42.8*,58.7*,30.9,2.4
COc1ccccc1C(=O)OCc1nc(N)nc(Nc2ccccc2C)n1,-0.6,0.1,-15.1,-7.2,0.3,-6.3
O=C1NC(=S)N/C1=C\c1ccc(Oc2ccc(C(F)(F)F)cc2[N+](=O)[O-])c(Cl)c1,-11.0,/,-8.6,-4.5,2.9,-3.6
Cc1ccn(CC(=O)O)c(=O)c1,-34.3,1.2,-6.1,-1.6,58.2*,28.1
COc1ccc([N+](=O)[O-])cc1N(CC(=O)NCCCOC(C)C)S(C)(=O)=O,8.8,-0.1,2.8,-19.6,17.6,-1.7
CCCn1c(/N=C/c2ccc3c(c2)OCO3)nc2ccccc21,/,0.2,14.2,43.2*,11.8,5.4
O=c1c2c(-c3ccccc3)csc2nc2c3ccccc3c(NCCN3CCOCC3)nn12,-19.0,0.5,-6.3,-3.5,5.8,-5.5
Cn1c(-c2c(N)n(C3CCCC3)c3nc4ccccc4nc23)nc2ccccc21,74.6*,2.2,-3.1,-3.2,-6.2,-11.6
CCNc1nc(NCC)n2c(SC(C(=O)Nc3cc(Cl)cc(Cl)c3)c3ccccc3)nnc2n1 (stereo not drawn),-2.1,1.8,-8.1,-4.2,5.3,-3.9
COc1ccc(OC)c(C2CC(c3c(-c4ccccc4)c4cc(Cl)ccc4[nH]c3=O)=NN2S(C)(=O)=O)c1 (stereo not drawn),/,-3.4,3.3,42.1*,8.5,0.2
Cc1cc(C)c(NC(N)=S)c(C)c1,-3.5,/,-2.4,15.9,7.3,4.8
O=C1c2cccnc2Oc2ccc(Cl)cc2N1Cc1ccc(F)cc1,-14.8,-0.4,35.8,43.8*,14.4,22.4
Cn1c(SCC(=O)N2CCc3ccccc3C2)nnc1-c1cccs1,-1.4,-2.3,18.3,42.6*,21.7,18.6
O=C(Cc1cccc2ccccc12)Nc1ccc(OC(F)F)c(Cl)c1,5.7,0.7,-4.4,-11.7,12.3,9.0
CCC(CO)n1c(SCc2cc(=O)oc3cc(C)ccc23)nc2ccccc2c1=O (stereo not drawn),/,0.8,2.2,-3.5,41.6*,20.8
Cn1nc(C(=O)NCc2ccc(F)cc2)c2ccccc2c1=O,90.6*,1.7,0.5,-4.9,2.8,4.1
O=S(=O)(c1cc(Cl)ccc1Cl)N1CCN(Cc2ccc3c(c2)OCO3)CC1,86.5*,-1.3,-1.4,0.3,-6.9,-14.8
CC(=O)C1=C(C)Nc2ncnn2C1c1ccc(Cl)cc1 (stereo not drawn),80.8*,-0.6,-3.8,-0.6,22.9,2.2
O=C(Cc1ccc(F)cc1)N/N=C/c1ccncc1,-1.7,-0.6,29.8,54.8*,36.3,19.5
S=c1[nH]nc(CSCCOc2ccccc2)o1,-4.8,/,-1.9,-7.5,2.6,-6.8
Cc1cc(C)n(CCC(=O)N=Nc2c(O)[nH]c3ccc(Br)cc23)n1,8.7,/,-5.7,2.4,11.8,2.3
SMILES,S1P3 antag,Redox H2O2 prof,thrombin 1536,KLK5 inh,FXIIa inh 1536,FXIa inh
CC1CCCC(C)N1/N=C/c1ccc(C(=O)O)cc1 (stereo not drawn),-5.4,/,-5.5,-4.2,-2.8,-5.0
CN(C)c1ccc(N=Nc2ccccc2C(=O)OCC(=O)NCC2CCCCC2)cc1,-4.8,-0.2,10.5,48.2*,21.1,7.4
CCOC(=O)c1cnn(-c2ncnc3sc4c(c23)CCC4)c1N,-4.6,-0.7,49.5*,34.3,22.3,14.0
CCOC(=O)Cn1c(=O)oc2cc(S(=O)(=O)NCCc3ccc(C)cc3)ccc21,/,-0.2,56.9*,57.8*,18.1,21.5
N#Cc1c(/N=C/c2ccco2)sc2c1CCC2,26.2,1.1,104.0*,18.9,8.6,13.1
O=C(c1cccnc1)n1nc(-c2ccco2)nc1NCc1cccs1,-9.3,-1.1,96.8*,-0.5,7.6,2.4
Cc1cc(F)ccc1S(=O)(=O)Nc1ncnc2sc3c(c12)CCC3,8.1,-0.8,1.6,11.2,23.3,41.1*
CCOc1ccc(C(=O)NC(=S)Nc2ccc(NC(=O)c3ccco3)c(C)c2)cc1[N+](=O)[O-],6.0,0.0,12.1,-1.1,-0.7,9.3
C=CCNc1nc(NC(C)(C)CO)nc(OCC)n1,-13.3,-0.3,-2.8,-4.2,7.9,-4.2
CC(=O)N1C(C)(C)CC(=NOS(=O)(=O)c2ccccc2)CC1(C)C,-9.9,-0.3,-1.1,-11.6,0.7,-3.5
Cc1ccccc1NC(=O)CSc1nc2c(c(-c3ccco3)c1C#N)CCCC2,78.7*,0.5,-5.1,-8.5,21.3,1.4
Cn1c(=O)[nH]c(=O)c2cc(C(=O)c3cc(F)ccc3O)cnc21,-8.6,-1.1,-9.5,-6.4,3.7,-3.8
CCOC(=O)c1cccc(NC(=O)CCc2ccccc2)c1,-12.6,0.5,-6.7,-4.5,2.8,-4.5
COc1ccc(NC(=O)CN(C)Cc2c(F)cccc2Cl)cc1S(=O)(=O)N1CCCCC1,-8.0,0.1,/,-0.6,3.4,2.6
CC1=C(C(=O)NCc2ccccn2)C2(CCC(C)CC2)OC1=O (stereo not drawn),3.0,-0.2,12.4,114.5*,25.5,5.8
Nn1c(SCC(=O)N2CCc3ccccc3C2)nnc1-c1cccs1,/,1.8,17.3,52.4*,19.8,19.3
CS(=O)(=O)n1nc(-c2cccnc2)nc1NCc1ccccc1,-5.4,-1.4,4.0,-0.7,12.7,7.4
Cc1ccc(/C=N/c2sc3c(c2C#N)CCCCC3)o1,21.8,0.0,-6.2,-13.4,-1.0,3.8
COc1ccc(C2CC(c3c(-c4ccccc4)c4cc(Cl)ccc4[nH]c3=O)=NN2S(C)(=O)=O)cc1 (stereo not drawn),/,0.3,-1.1,-3.4,12.2,-4.1
COc1cc(C2N3CC4(C)CN2CC(C)(C3)C4)ccc1O (stereo not drawn),/,2.7,-0.5,-22.4,5.9,0.4
Cc1cc(C)n(-c2nnc(C)n2NS(=O)(=O)c2ccc(F)cc2)n1,5.9,-0.1,2.3,3.7,71.5*,9.8
COCc1cc(=O)n2[nH]c(C(C)(C)C)cc2n1,-17.2,/,7.5,-7.2,9.6,7.8
O=C1CC(N2CCC(c3nc4ccccc4o3)CC2)C(=O)N1c1ccc(F)cc1 (stereo not drawn),7.3,0.0,-1.6,-21.6,-7.1,-5.8
COc1ccc(Nc2ncc3c(n2)CC(c2ccccc2)CC3=O)cc1 (stereo not drawn),53.1*,-0.7,1.0,-2.8,19.3,18.8
